Assay results taken from ChEMBL document CHEMBL4765370, “Design, synthesis, and biological evaluation of aryl piperazines with potential as antidiabetic agents via the stimulation of glucose uptake and inhibition of NADH:ubiquinone oxidoreductase” (Eur J Med Chem, 2020).
≈ marks a conversion by molar mass, not a printed value.

Key:
[1] = Bioavailability in C57 Black mouse at 10 mg/kg, iv or po; conditions: in vivo
[2] = Tmax in C57 Black mouse spleen at 10 mg/kg, po; assay type: ADME, organism-based
Method in brief: (§1)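 Male C57BL/6 mice (n = 3) dosed at 10 mg/kg by IV or oral (PO) route. Dosing solutions were formulated in 10% DMSO, 10% cremaphor and 80% saline. Compound levels were measured in plasma and tissues over time, and values are given as mean ± SEM.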

[3] = Cmax in C57 Black mouse liver at 10 mg/kg, iv; assay type: ADME, organism-based; design: route intravenous, dose 10 mg/kg
Method in brief: (§2)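 Male C57BL/6 mice were given a single 10 mg/kg dose either intravenously or orally. The oral and IV solutions were formulated in 10% DMSO, 10% cremaphor and 80% saline. Concentrations in plasma and in the tissues collected were determined after dosing, with n = 3 per route. Values are given as mean ± SEM.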

[4] = AUCinfinity in C57 Black mouse kidney at 10 mg/kg, iv; assay type: ADME, organism-based; design: route intravenous, time infinity, dose 10 mg/kg
Method in brief: as §2

[5] = Metabolic stability in human hepatocytes assessed as hepatic extraction ratio at 1 uM up to 120 mins by HPLC-MS/MS analysis; assay type: ADME, cell-based, Hepatocyte
Method in brief: (§3)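 Cryopreserved hepatocytes (human or mouse) added to buffer containing compound at 1 µM; incubated at 37 °C up to 120 min, stopped with acetonitrile containing internal standard. Centrifuged supernatant analysed for parent compound by HPLC-MS/MS; n = 2. Half-life and intrinsic clearance (µL/min/10^6 cells) derived; extraction ratio reported from these.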

[6] = Clearance in C57 Black mouse assessed as liver blood flow at 10 mg/kg, iv or po; assay type: ADME, organism-based; conditions: in vivo
[7] = Tmax in C57 Black mouse plasma at 10 mg/kg, iv; assay type: ADME, organism-based
Method in brief: as §1

[8] = AUCall in C57 Black mouse muscle at 10 mg/kg, iv; assay type: ADME, organism-based, Muscle tissue; design: dose 10 mg/kg
Method in brief: as §2

[9] = Half life in C57 Black mouse spleen at 10 mg/kg, po; assay type: ADME, organism-based
Method in brief: as §1

[10] = AUCall in C57 Black mouse kidney at 10 mg/kg, iv; assay type: ADME, organism-based; design: dose 10 mg/kg
Method in brief: as §2

[11] = Cmax in C57 Black mouse brain at 10 mg/kg, iv; assay type: ADME, organism-based; design: route intravenous, dose 10 mg/kg
Method in brief: as §2

[12] = Half life in C57 Black mouse brain at 10 mg/kg, iv; assay type: ADME, organism-based
Method in brief: as §2

[13] = Intrinsic clearance in human microsomes at 1 uM up to 120 mins by HPLC/MS-MS analysis; assay type: ADME, Microsome
[14] = Cmax in C57 Black mouse liver at 10 mg/kg, po; assay type: ADME, organism-based; design: route oral, dose 10 mg/kg
Method in brief: as §2

[15] = Cmax in C57 Black mouse plasma at 10 mg/kg, po; assay type: ADME, organism-based; design: route oral, dose 10 mg/kg
Method in brief: as §2

[16] = Volume of distribution in C57 Black mouse liver at 10 mg/kg, iv; assay type: ADME, organism-based
Method in brief: as §1

[17] = Metabolic stability in mouse hepatocytes assessed as hepatic extraction ratio at 1 uM up to 120 mins by HPLC-MS/MS analysis; assay type: ADME, cell-based, Hepatocyte
Method in brief: as §3

[18] = Half life in C57 Black mouse muscle at 10 mg/kg, iv; assay type: ADME, organism-based, Muscle tissue
Method in brief: as §1

CYP2C9 = CYP2C9 (Homo sapiens, UniProt P11712); test: Inhibition of human CYP2C9 using fluorogenic substrate incubated for 60 mins in presence of NADPH by fluorescence assay relative to control; assay type: ADME; conditions: probe fluorogenic substrate
Method in brief: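 Baculosomes each expressing a single cDNA-derived human P450 isozyme were incubated with compound at 10 µM, a fluorogenic substrate and NADPH. Incubation was at 37 °C for at least 60 min before fluorescence was read, n = 3.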

[19] = AUClast in C57 Black mouse plasma at 10 mg/kg, po; assay type: ADME, organism-based; design: route oral, time 0 - last, dose 10 mg/kg
Method in brief: as §2

[20] = Thermodynamic solubility of compound in PBS at 1 mg/ml after 24 hrs by LC-MS/MS analysis; assay type: physicochemical; conditions: read-out: Therm_solubility
Method in brief: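 Compound was equilibrated at 1 mg/mL and at 0.1 mg/mL in PBS containing 5% (v/v) DMSO, for 24 h at 21 °C. Samples were centrifuged at 15,000 g for 10 min and the supernatant was quantified by LC-MS/MS, n = 3.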

C2C12 = test: Induction of glucose uptake in mouse C2C12 cells assessed as [3H]2-deoxyglucose uptake preincubated for 16 hrs followed by followed by [3H]2-deoxyglucose addition and measured after 10 mins by liquid scintillation counting method; assay type: functional
Method in brief: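 C2C12 mouse myoblasts were grown in high-glucose DMEM with 10% FBS. At 80% confluence they were differentiated into myotubes with 2% horse serum. Myotubes were exposed to compound (10 µM) for 16 h in medium with 0.1% horse serum, then washed with KRB pH 7.4 and given 1 µCi/mL [3H]-2-deoxyglucose for 10 min at 37 °C. After ice-cold washes and 0.1% SDS lysis, scintillation counts were normalised to BCA protein. Results are fold change vs DMSO, mean ± SEM, one-way ANOVA.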

[21] = Intrinsic clearance in human hepatocytes at 1 uM up to 120 mins by HPLC-MS/MS analysis; assay type: ADME, cell-based, Hepatocyte; conditions: 2 h
[22] = AUClast in C57 Black mouse brain at 10 mg/kg, iv; assay type: ADME, organism-based; design: time 0 - last, route intravenous, dose 10 mg/kg
Method in brief: as §2

[23] = AUCall in C57 Black mouse brain at 10 mg/kg, po; assay type: ADME, organism-based; design: dose 10 mg/kg
Method in brief: as §2

[24] = Tmax in C57 Black mouse kidney at 10 mg/kg, po; assay type: ADME, organism-based
Method in brief: as §1

[25] = Volume of distribution in C57 Black mouse muscle at 10 mg/kg, iv; assay type: ADME, organism-based, Muscle tissue
Method in brief: as §1

[26] = AUCall in C57 Black mouse liver at 10 mg/kg, iv; assay type: ADME, organism-based; design: dose 10 mg/kg
Method in brief: as §2

[27] = Half life in mouse microsomes at 1 uM up to 120 mins by HPLC/MS-MS analysis; assay type: ADME, Microsome
[28] = Cmax in C57 Black mouse kidney at 10 mg/kg, iv; assay type: ADME, organism-based; design: route intravenous, dose 10 mg/kg
Method in brief: as §2

[29] = Tmax in C57 Black mouse kidney at 10 mg/kg, iv; assay type: ADME, organism-based
Method in brief: as §1

[30] = AUCall in C57 Black mouse kidney at 10 mg/kg, po; assay type: ADME, organism-based; design: dose 10 mg/kg
Method in brief: as §2

[31] = Half life in C57 Black mouse brain at 10 mg/kg, po; assay type: ADME, organism-based
Method in brief: as §2

[32] = Volume of distribution in C57 Black mouse plasma at 10 mg/kg, iv; assay type: ADME, organism-based
Method in brief: as §1

[33] = Volume of distribution in C57 Black mouse kidney at 10 mg/kg, iv; assay type: ADME, organism-based
Method in brief: as §1

[34] = AUClast in C57 Black mouse muscle at 10 mg/kg, iv; assay type: ADME, organism-based, Muscle tissue; design: time 0 - last, route intravenous, dose 10 mg/kg
Method in brief: as §2

[35] = Clearance in C57 Black mouse plasma at 10 mg/kg, iv; assay type: ADME, organism-based; conditions: in vivo
Method in brief: as §2

[36] = AUCall in C57 Black mouse spleen at 10 mg/kg, iv; assay type: ADME, organism-based; design: dose 10 mg/kg
Method in brief: as §2

[37] = Half life in C57 Black mouse plasma at 10 mg/kg, iv; assay type: ADME, organism-based
Method in brief: as §1

[38] = Cmax in C57 Black mouse spleen at 10 mg/kg, po; assay type: ADME, organism-based; design: route oral, dose 10 mg/kg
Method in brief: as §2

[39] = Protein binding human serum at 1 uM after 60 to 120 mins by HPLC-MS/MS analysis; assay type: ADME, cell-free; conditions: time 60-120 min, read-out: PB (converted)
[40] = AUClast in C57 Black mouse liver at 10 mg/kg, po; assay type: ADME, organism-based; design: time 0 - last, route oral, dose 10 mg/kg
Method in brief: as §2

[41] = Half life in C57 Black mouse kidney at 10 mg/kg, iv; assay type: ADME, organism-based
Method in brief: as §1

[42] = Cmax in C57 Black mouse muscle at 10 mg/kg, iv; assay type: ADME, organism-based, Muscle tissue; design: route intravenous, dose 10 mg/kg
Method in brief: as §2

[43] = Volume of distribution in C57 Black mouse brain at 10 mg/kg, iv; assay type: ADME, organism-based
Method in brief: as §1

Chain of CYP2C9 (P11712 whole entry): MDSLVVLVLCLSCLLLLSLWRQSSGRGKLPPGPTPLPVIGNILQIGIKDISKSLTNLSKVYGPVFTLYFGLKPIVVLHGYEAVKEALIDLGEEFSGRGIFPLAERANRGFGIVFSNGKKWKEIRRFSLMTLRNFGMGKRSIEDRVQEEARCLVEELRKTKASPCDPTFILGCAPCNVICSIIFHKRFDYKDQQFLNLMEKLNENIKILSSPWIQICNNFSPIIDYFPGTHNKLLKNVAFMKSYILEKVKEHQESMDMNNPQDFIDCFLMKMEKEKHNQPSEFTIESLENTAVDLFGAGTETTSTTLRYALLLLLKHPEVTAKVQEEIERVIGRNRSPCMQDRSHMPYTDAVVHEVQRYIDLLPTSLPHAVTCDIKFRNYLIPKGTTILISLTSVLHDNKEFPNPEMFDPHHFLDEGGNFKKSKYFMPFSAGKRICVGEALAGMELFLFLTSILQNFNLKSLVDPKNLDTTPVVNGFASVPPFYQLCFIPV

## O=C(CCCc1cccs1)N1CCN(c2ccc(C(F)(F)F)cc2)CC1
[1]
  Bioavailability: 21.4%
[2]
  Tmax: 15 min
[3]
  Cmax: 1830 ng/mL
[4]
  AUC(0-inf): 348 ng·h/mL
[5]
  hepatic extraction ratio at 2 h, 1 µM: 0.98
[6]
  clearance: 90 mL/min/kg
[7]
  Tmax: 1.8 min
[8]
  AUC: 77.3 ng·h/mL
[9]
  half-life: 66 min
[10]
  AUC: 320 ng·h/mL
[11]
  Cmax: 1030 ng/mL
[12]
  half-life: 30 min
[13]
  microsomal CLint at 1 µM: 116 µL/min/mg
[14]
  Cmax: 4880 ng/mL
[15]
  Cmax: 787 ng/mL
[16]
  Vd: 3.06 L/kg
[17]
  hepatic extraction ratio at 2 h, 1 µM: 0.48
[18]
  half-life: 31.2 min
CYP2C9
  inhibition at 1 h: 74.2%
[19]
  AUC(0-t): 520 ng·h/mL
[20]
  solubility thermodynamic at 24 h: 4 µg/mL (≈ 10.5 µM)
C2C12
  fold change (FC): 2.57
[21]
  CLH: 346 µL/min
[22]
  AUC(0-t): 246 ng·h/mL
[23]
  AUC: 763 ng·h/mL
[24]
  Tmax: 15 min
[25]
  Vd: 7.13 L/kg
[26]
  AUC: 487 ng·h/mL
[27]
  half-life at 1 µM: 6 min
[28]
  Cmax: 552 ng/mL
[29]
  Tmax: 1.8 min
[30]
  AUC: 1220 ng·h/mL
[31]
  half-life: 27.6 min
[32]
  Vd: 1.69 L/kg
[33]
  Vd: 3.06 L/kg
[34]
  AUC(0-t): 77.3 ng·h/mL
[35]
  CL: 68.37 mL/min/kg
[36]
  AUC: 463 ng·h/mL
[37]
  half-life: 27 min
[38]
  Cmax: 1100 ng/mL
[39]
  fraction unbound at 1 µM: 0.0052
[40]
  AUC(0-t): 4050 ng·h/mL
[41]
  half-life: 45.6 min
[42]
  Cmax: 165 ng/mL
[43]
  Vd: 1.83 L/kg
